KCNK3 inh = human KCNK3 channel inhibition, primary screen; 340,000 compounds, 0.84% hits; O14649; CHO-KCNK3 thallium flux, FluxOR fluorescence; hits give low values; B-score at 10 µM;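 active = B-score under library mean minus 4 SD, starting fluorescence ratio at most library mean plus 5 SD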;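 note: more negative B-score means stronger inhibition of thallium flux through KCNK3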
KCNK9 block = human KCNK9 channel inhibition; 310,000 compounds, 1.2% hits; HEK293 KCNK9, FluxOR thallium flux fluorescence; hits give low values; B-score at 10 µM;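 active = ratio B-score over 3 SD below the library mean, with starting fluorescence within 5 SD of its mean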;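 note: negative B-score means less thallium flux so channel inhibition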
KCNQ1 act = potentiates or activates the human KCNQ1 potassium channel | P51787 | CHO-K1 KCNQ1, thallium flux FluxOR fluorescence; hits give high values | B-score at 10 µM | 310,000 compounds, 0.35% hits | AID 2648;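 active = fluorescence ratio B-score, a plate-corrected score, at least three library SD, with initial intensity B-score within 5 SD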
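assay system = KCNQ1-transfected CHO-K1 cells | medium = assay buffer with matched DMSO | probe or stimulus = depolarizing K+/Tl+ stimulus, K2SO4 and Tl2SO4 each 12.5 mM in 5x stock | dosing = single dose | incubation = dye 90 min, compound 20 min, room temperature | detection = kinetic FluxOR fluorescence, 10 s baseline plus 110 s post-stimulus | evaluation = ratio B score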
hERG rescue = compounds protecting human hERG from proarrhythmic drug block; activation (rescue from dofetilide block), less the hit threshold, % at 10 µM; CHO-hERG, FluxOR thallium flux, dofetilide IC70 present; 310,000 compounds, 0.51% hits;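 active = activation above the mean of controls blocked by dofetilide plus 5 SD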;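 note: thallium influx through hERG after potassium depolarization seen as dye fluorescence rise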
Cl transport mod = KCC2 (human) Cl- transport modulation | KCC2 cells, thallium flux FluoZin-2 fluorescence | B-score of Tl+ flux slope (higher = more flux/activation; lower = inhibition) at 10 µM | 190,000 compounds, 2.2% hits | AID 1456;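 active = thallium flux slope and its plate-corrected score both differing from the plate sample mean at a set confidence after two filtering rounds, in either direction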;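 note: slope of fluorescence scaled to starting intensity during 10 to 20 s after thallium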
Target sequence (Q9H2X9 whole entry, looked up): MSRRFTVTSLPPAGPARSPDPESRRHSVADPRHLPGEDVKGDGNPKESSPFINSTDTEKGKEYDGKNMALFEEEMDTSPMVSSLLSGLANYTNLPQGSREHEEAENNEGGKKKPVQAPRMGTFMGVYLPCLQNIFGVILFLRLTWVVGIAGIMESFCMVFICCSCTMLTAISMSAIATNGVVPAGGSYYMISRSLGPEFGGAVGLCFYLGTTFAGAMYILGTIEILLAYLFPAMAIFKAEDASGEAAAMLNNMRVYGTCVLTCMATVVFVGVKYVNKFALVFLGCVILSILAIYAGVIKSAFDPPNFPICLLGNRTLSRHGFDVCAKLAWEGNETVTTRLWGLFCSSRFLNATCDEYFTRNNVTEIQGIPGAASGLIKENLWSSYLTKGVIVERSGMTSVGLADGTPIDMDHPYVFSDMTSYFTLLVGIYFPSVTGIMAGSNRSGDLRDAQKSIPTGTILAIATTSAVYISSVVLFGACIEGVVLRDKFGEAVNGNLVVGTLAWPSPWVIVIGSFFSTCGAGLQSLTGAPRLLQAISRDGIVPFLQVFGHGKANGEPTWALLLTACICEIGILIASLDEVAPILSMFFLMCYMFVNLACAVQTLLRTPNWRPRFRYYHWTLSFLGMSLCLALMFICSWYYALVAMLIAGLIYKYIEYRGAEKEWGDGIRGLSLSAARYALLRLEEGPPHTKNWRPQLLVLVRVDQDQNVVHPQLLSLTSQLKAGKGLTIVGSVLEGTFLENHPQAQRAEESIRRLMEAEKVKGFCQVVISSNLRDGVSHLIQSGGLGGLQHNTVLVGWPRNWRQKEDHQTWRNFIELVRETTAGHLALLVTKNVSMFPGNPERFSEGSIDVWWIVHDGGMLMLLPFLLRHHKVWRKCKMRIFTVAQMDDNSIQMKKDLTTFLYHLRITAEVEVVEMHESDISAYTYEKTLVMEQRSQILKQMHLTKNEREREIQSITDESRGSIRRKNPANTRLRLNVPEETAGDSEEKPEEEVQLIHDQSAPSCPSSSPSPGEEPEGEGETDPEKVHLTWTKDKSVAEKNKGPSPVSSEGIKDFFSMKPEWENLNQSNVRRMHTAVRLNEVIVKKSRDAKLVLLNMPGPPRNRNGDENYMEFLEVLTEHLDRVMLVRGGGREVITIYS
KCNQ1 block = blocks the human KCNQ1 potassium channel. CHO-K1 KCNQ1, FluxOR thallium flux fluorescence; hits give high values. B-score at 10 µM. 310,000 compounds, 1.3% hits;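 active = compounds whose thallium flux B-score, printed positive for inhibition, exceeds three library SD while starting fluorescence stays within three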;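 note: channel opened by potassium depolarization with thallium stimulus after 20 min compound exposure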
KCNK9 block conf = confirmation of human KCNK9 potassium channel inhibitors; 4,900 compounds, 43% hits; inhibition, % at 10 µM; shares compounds with KCNK9 block; AID 492992; HEK293 KCNK9 cells, FluxOR thallium flux fluorescence;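 active = thallium signal inhibited by more than 5 SD of the compound-free buffer control wells, on both duplicate plates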;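 note: 0% = assay buffer control wells without compound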
Kir2-1 spec = tests whether KCNK9 modulators also affect mouse Kir2.1; 4,900 compounds, 4% hits; shares compounds with KCNK9 block; inhibition, % at 10 µM; Kir2.1 cells, FluxOR thallium flux fluorescence; AID 492993;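 active = thallium signal drop more than 5 SD beyond the mean of the no-compound control wells, seen in both duplicate plates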;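 note: signal is fluorescence rise after thallium addition divided by baseline fluorescence; plate controls were assay buffer only for no effect and full block by chlorpromazine control for full effect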
HEK293 Tl ctr = non-induced cell nonspecific activity of KCNK9 modulators; 4,900 compounds, 40% hits; shares compounds with KCNK9 block; inhibition, % at 10 µM; non-induced KCNK9-HEK293, FluxOR thallium flux;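 active = thallium signal drop beyond 5 SD of the untreated control mean, on both duplicate plates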;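 note: plate controls were buffer only IC0 wells for no effect and SID17386958 at its maximal inhibitory level for full effect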
An asterisk follows results filed as active; i = inactive; x = not tested or not shown. Hits are enriched below; roughly 4.1% of the tested compounds scored in any of these assays.

SMILES	KCNK3 inh	KCNK9 block	KCNQ1 act	hERG rescue	Cl transport mod	KCNQ1 block	KCNK9 block conf	Kir2-1 spec	HEK293 Tl ctr
COc1ccc(N2CCN(c3nc(-c4cccs4)nc4ccccc34)CC2)cc1	i	-14*	i	-17	-0.08	i	31%*	i	28%*
COc1ccc(NC(=O)COc2ccccc2F)cc1S(=O)(=O)N1CCCCC1	i	-9.6*	i	-14	x	i	i	i	i
O=C(Cc1ccc(F)cc1)NC1CCS(=O)(=O)C1 (configuration not stated)	i	i	i	-10	x	i	x	x	x
N/C(=N\NS(=O)(=O)c1ccccc1Cl)c1ccccn1	i	i	i	-4	x	i	x	x	x
O=C(CCNC(=O)c1ccccc1Cl)Nc1ccc(S(=O)(=O)Nc2nccs2)cc1	i	x	x	x	x	x	x	x	x
Cc1ccc2c(c1)N(CC(=O)Nc1ccccc1F)C(=O)C(C)O2 (configuration not stated)	i	x	x	x	x	x	x	x	x
CC(C)(C)NNC(=S)Nc1cccc(C(F)(F)F)c1	i	i	i	-5	0.75	i	x	x	x
Cc1cccc(NC(=O)C2(c3ccc([N+](=O)[O-])cc3)CCCC2)c1	i	i	i	-8	0.044	6*	i	i	i
Cc1ccc(N(CC(=O)NC(C)(C)C)C(=O)CCC(=O)Nc2nccs2)c(C)c1	i	i	i	-10	x	i	x	x	x
NC(=O)CC(NC(=O)c1ccc(Br)cc1)c1ccc(N2CCCCCCC2)c([N+](=O)[O-])c1 (configuration not stated)	i	-10*	i	-10	x	i	30%*	i	42%*
Cc1sc(NC(=O)C2CCCCC2)c(C#N)c1-c1ccccc1	i	i	i	-10	-0.45	i	i	i	i
O=C(COc1cc(O)c2c(=O)cc(-c3ccccc3)oc2c1)c1ccccc1	i	-8.7*	i	-7	1.2	i	44%*	i	30%*
CC1=NS(=O)(=O)NC(C)(C)C1	i	x	x	x	x	x	x	x	x
Nc1c(Cl)cc(C2=NCCn3nc4cc(C(F)(F)F)ccc4c32)cc1Cl	i	-13*	8*	-5	x	i	58%*	i	i
CCOC(=O)[C@@H]1[C@H]2COc3ccc(Br)cc3[C@H]2N2C(=O)N(c3ccc(Br)cc3)C(=O)[C@]12C	i	-16*	i	-10	x	i	70%*	i	28%*
O=c1nc(-c2ccccc2)c2ccccc2[nH]1	i	i	i	-3	-0.46	i	x	x	x
O=C(NC(=S)Nc1cccnc1)c1cccs1	i	i	i	-2	4.5	i	x	x	x
Cc1ccccc1Nc1nnc(SCC2CCCCO2)s1 (configuration not stated)	i	-8.8*	i	-6	-2.4	i	i	i	i
CCN(CC)C(=O)c1ccc(NS(=O)(=O)c2ccc3[nH]c(=O)[nH]c3c2)cc1	i	i	i	-3	x	i	x	x	x
O=C(NCc1ccccc1)NCC12CC3CC(CC(C3)C1)C2	i	i	i	-6	x	i	x	x	x
O=C(OCC(=O)N1CCCc2ccccc21)c1ccc(F)c(S(=O)(=O)N2CCOCC2)c1	i	i	i	-17	x	i	x	x	x
CCOC(=O)C1=C(COC(=O)COc2ccccc2C(C)C)NC(=O)NC1C (configuration not stated)	i	x	x	x	x	x	x	x	x
COc1ccc2c(c1)/C(=N/OC(=O)c1cccs1)CCC2	i	-12*	i	-12	1.7	i	i	i	i
Cc1ccc2c(c1)N(CCCC(=O)NCCC1=CCCCC1)C(=O)CO2	i	i	i	-7	-0.23	i	i	i	i
O=C(N/N=C/c1cn(-c2ccccc2)nc1-c1cccs1)c1ccccc1F	-9.1*	-13*	i	-18	0.47	6*	56%*	i	30%*
SMILES	KCNK3 inh	KCNK9 block	KCNQ1 act	hERG rescue	Cl transport mod	KCNQ1 block	KCNK9 block conf	Kir2-1 spec	HEK293 Tl ctr
CCc1ccc(CN(C)CC(=O)Nc2ccc3c(c2)CCC3)cc1	i	i	i	-18	-0.36	i	i	i	i
O=C(N/N=C/c1cccs1)c1cc(-c2ccc3ccccc3c2)n[nH]1	i	i	i	-9	x	i	x	x	x
Cc1cn(C2OC(COC(=O)c3ccccc3)C(O)C2O)c(=O)[nH]c1=O (configuration not stated)	i	i	i	-14	x	i	x	x	x
CCn1c(SCc2nc3ccccc3s2)nnc1-c1ccccc1	i	i	i	-8	0.21	i	x	x	x
COc1cc2nc(Nc3ccc(C)c(Cl)c3)nc(N)c2cc1OC	i	-16*	i	-5	x	i	i	i	i
CSCc1ccc(C(=O)N2CCC(N3CCC(C(=O)NC(C)C)CC3)CC2)o1	i	i	i	-12	x	i	x	x	x
COc1ccccc1C1=NC(c2ccc(F)cc2)N=C1C (configuration not stated)	i	i	i	-10	-2.2	i	i	i	i
CCOc1cc(C(=S)N2CCOCC2)cc(Br)c1OS(=O)(=O)c1ccccc1	i	i	i	-4	x	i	x	x	x

Assay outcomes as filed in PubChem.
